One block for each molecule: values may come before it. Activity calls are given as the source filed them. The rule behind the calls is not given here.
How the values were obtained:
[1] = system: SMMC-7721; experiment: Induction of cell vacuole formation in human SMMC7721cells at 5 uM incubated for 24 hrs by phase contrast microscopy; format: functional, cell-based
[2] = system: SMMC-7721; experiment: Antiproliferative activity against human SMMC7721 assessed as reduction in cell viability incubated for 48 hrs by MTT assay; format: functional, cell-based
[3] = system: CNE; experiment: Antiproliferative activity against human CNE1 cells assessed as reduction in cell viability incubated for 48 hrs by MTT assay; format: functional, cell-based
[4] = system: HepG2; experiment: Antiproliferative activity against human HepG2 cells assessed as reduction in cell viability incubated for 48 hrs by MTT assay; format: functional, cell-based
[5] = system: CNE-2; experiment: Antiproliferative activity against human CNE2 cells assessed as reduction in cell viability incubated for 48 hrs by MTT assay; format: functional, cell-based
[6] = system: CNE; experiment: Induction of cell vacuole formation in human CNE1 cells at 5 uM incubated for 24 hrs by phase contrast microscopy; format: functional, cell-based
[7] = system: HepG2; experiment: Induction of cell vacuole formation in human HepG2 cells at 5 uM incubated for 24 hrs by phase contrast microscopy; format: functional, cell-based
[8] = system: CNE-2; experiment: Induction of cell vacuole formation in human CNE2 cells at 5 uM incubated for 24 hrs by phase contrast microscopy; format: functional, cell-based
[9] = system: SMMC-7721; experiment: Induction of apoptosis with PS translocation in human SMMC7721 cells at 3 to 10 uM incubated for 48 hrs by Annexin V-FITC and propidium iodide staining based flow cytometry; format: functional, cell-based
Summary of the method: (§1)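 After 48 h treatment, SMMC-7721 cells were collected, stained with annexin V-FITC plus PI, and analysed by flow cytometry for PS externalization/apoptotic fraction.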

[10] = system: SMMC-7721; experiment: Antiproliferative activity against human SMMC7721 cells assessed as decrease in cell viability incubated for 48 hrs by CCK-8 assay; format: functional, cell-based
Summary of the method: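 SMMC-7721 cells exposed 48 h to 3, 5 or 10 μM, then viability read by CCK-8 assay.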

[11] = system: SMMC-7721; experiment: Induction of cell morphological changes in human SMMC7721 cells assessed as formation of apoptotic bodies at 5 uM incubated for 48 hrs by transmission electron microscopy; format: functional, cell-based
Summary of the method: (§2)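 SMMC-7721 cells incubated 48 h at 5 μM, alongside untreated control cells, then imaged by transmission electron microscopy. ER, mitochondria, Golgi, nucleus, membrane and autophagosomes/apoptotic bodies were inspected.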

[12] = system: SMMC-7721; experiment: Induction of cytoplasmic vacuolation in human SMMC7721 cells assessed as increase in number of vacuoles formation with shrinked volume of vacuoles at 3 to 10 uM incubated for 48 hrs by inverted phase contrast microscopy; format: functional, cell-based
[13] = system: SMMC-7721; experiment: Induction of cell morphological changes in human SMMC7721 cells assessed as vacuole formation in mitochondria at 5 uM incubated for 48 hrs by transmission electron microscopy; format: functional, cell-based; summary of the method: as §2
[14] = system: HepG2; experiment: Antiproliferative activity against human HepG2 cells assessed as reduction in cell viability incubated for 48 hrs by CCK-8 assay; format: functional, cell-based
[15] = system: SMMC-7721; experiment: Induction of cell morphological changes in human SMMC7721 cells assessed as cytoplasmic loss at 3 to 10 uM incubated for 48 hrs by H and E staining based light microscopy; format: functional
Summary of the method: (§3)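 Haematoxylin-eosin staining of SMMC-7721 cells after 48 h treatment, examined by light microscopy.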

[16] = system: SMMC-7721; experiment: Induction of cell morphological changes in human SMMC7721 cells assessed as appearance of smaller nucleus at 5 uM incubated for 48 hrs by transmission electron microscopy; format: functional, cell-based; summary of the method: as §2
[17] = system: SMMC-7721; experiment: Induction of apoptosis in human SMMC7721 cells assessed as viable cells with normal cell membrane at 10 uM incubated for 48 hrs by Annexin V-FITC and propidium iodide staining based flow cytometry; format: functional; summary of the method: as §1
[18] = system: SMMC-7721; experiment: Induction of cell cycle arrest in human SMMC7721 cells at 3 to 10 uM incubated for 48 hrs by propidium iodide staining based flow cytometry; format: functional
[19] = system: CNE; experiment: Induction of cell vacuole formation in human CNE1 cells at 3 to 5 uM incubated for 48 hrs by phase contrast microscopy; format: functional, cell-based
[20] = system: SMMC-7721; experiment: Induction of cell morphological changes in human SMMC7721 cells assessed as cell shrinkage at 3 to 10 uM incubated for 48 hrs by HE staining based light microscopy; format: functional; summary of the method: as §3
[21] = system: SMMC-7721; experiment: Induction of endoplasmic reticulum vacuolation in human SMMC7721 cells assessed as vacuole derivatization by expansion and swelling of rough ER with vacuoles wrapped in monolayer membranes with loss of ER structure integrity at 5 uM incubated for 48 hrs by transmission electron microscopy; format: functional, cell-based; summary of the method: as §2
[22] = system: SMMC-7721; experiment: Induction of endoplasmic reticulum vacuolation in human SMMC7721 cells assessed as increase in vacuole formation and entire ER cytoplasm occupied with vacuole with loss of cell contents at 3 to 5 uM incubated for 48 hrs by ER-tracker red and Hoechst 33342 staining based laser scanning confocal microscopy; format: functional
[23] = system: SMMC-7721; experiment: Induction of endoplasmic reticulum vacuolation in human SMMC7721 cells assessed as nuclei shrank and appearance of vacuoles surrounded by positive ER-specific markers at 3 to 5 uM incubated for 48 hrs by ER-tracker red and Hoechst 33342 staining based laser scanning confocal microscopy; format: functional, cell-based
[24] = system: SMMC-7721; experiment: Induction of endoplasmic reticulum stress in human SMMC7721 cells assessed as increase in GRP78 expression at 3 uM by Western blot analysis; format: functional, cell-based; conditions: TDE = time-dependent effect
[25] = system: SMMC-7721; experiment: Increase in LC3-II/LC3-I expression ratio in human SMMC7721 cells at 3 uM incubated for 12 to 48 hrs by Western blot analysis; format: functional, cell-based
[26] = system: SMMC-7721; experiment: Induction of cell morphological changes in human SMMC7721 cells assessed as appearance of concentrated nucleus at 5 uM incubated for 48 hrs by transmission electron microscopy; format: functional, cell-based; summary of the method: as §2
[27] = system: CNE; experiment: Antiproliferative activity against human CNE1 cells assessed as reduction in cell viability incubated for 48 hrs by CCK-8 assay; format: functional, cell-based
[28] = system: SMMC-7721; experiment: Induction of cell morphological changes in human SMMC7721 cells assessed as appearance of large vacuoles in cytoplasm at 5 uM incubated for 48 hrs by transmission electron microscopy; format: functional, cell-based; summary of the method: as §2
[29] = system: CNE-2; experiment: Antiproliferative activity against human CNE2 cells assessed as reduction in cell viability incubated for 48 hrs by CCK-8 assay; format: functional, cell-based
[30] = system: SMMC-7721; experiment: Induction of cell morphological changes in human SMMC7721 cells assessed as change in cell membrane structure at 5 uM incubated for 48 hrs by transmission electron microscopy; format: functional, cell-based; summary of the method: as §2
[31] = system: SMMC-7721; experiment: Induction of cell morphological changes in human SMMC7721 cells assessed as swelling of mitochondria at 5 uM incubated for 48 hrs by transmission electron microscopy; format: functional, cell-based; summary of the method: as §2
[32] = system: SMMC-7721; experiment: Antiproliferative activity against human SMMC7721 assessed as reduction in cell viability incubated for 48 hrs by CCK-8 assay; format: functional, cell-based; conditions: SMMC-7721, 48 h
[33] = system: SMMC-7721; experiment: Induction of cell morphological changes in human SMMC7721 cells assessed as appearance of ridges in mitochondria at 5 uM incubated for 48 hrs by transmission electron microscopy; format: functional, cell-based; summary of the method: as §2
[34] = system: SMMC-7721; experiment: Inhibition of autophagosome formation in human SMMC7721 cells assessed as increase in p62 level at 3 uM incubated for 12 to 48 hrs by Western blot analysis; format: functional, cell-based
[35] = system: HepG2; experiment: Induction of cell vacuole formation in human HepG2 cells at 3 to 5 uM incubated for 48 hrs by phase contrast microscopy; format: functional, cell-based
[36] = system: SMMC-7721; experiment: Induction of paraptosis in human SMMC7721 cells assessed as increase in LC3-II/LC3-I expression ratio by Western blot analysis; format: functional, cell-based
[37] = system: SMMC-7721; experiment: Induction of cell morphological changes in human SMMC7721 cells assessed as appearance of small vacuoles in cytoplasm at 5 uM incubated for 48 hrs by transmission electron microscopy; format: functional, cell-based; summary of the method: as §2
[38] = system: SMMC-7721; experiment: Induction of mitochondrial swelling, vacuoles and ridges disappearance and loss of mitochondrial and golgi apparatus structural integrity in human SMMC7721 cells at 5 uM incubated for 48 hrs by transmission electron microscopy; format: functional, cell-based; summary of the method: as §2
[39] = system: SMMC-7721; experiment: Induction of paraptosis in human SMMC7721 cells assessed as increase in GRP78 expression by Western blot analysis; format: functional, cell-based
[40] = system: SMMC-7721; experiment: Induction of cell morphological changes in human SMMC7721 cells assessed as nuclear chromatin pyknosis at 3 to 10 uM incubated for 48 hrs by H and E staining based light microscopy; format: functional; summary of the method: as §3
[41] = system: SMMC-7721; experiment: Decrease in p62 expression level in human SMMC7721 cells by Western blot analysis; format: functional, cell-based
[42] = system: SMMC-7721; experiment: Effect on cleaved caspase 3 level in human SMMC7721 cells at antiproliferative IC60 incubated for 12 to 48 hrs by Western blot analysis; format: functional, cell-based
Summary of the method: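 SMMC-7721 cells were treated 12, 24 and 48 h, with cisplatin as apoptosis positive control. Extracts were immunoblotted for procaspase-3 and cleaved caspase-3, with β-actin as loading control.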

[43] = system: CNE-2; experiment: Induction of cell vacuole formation in human CNE2 cells at 3 to 5 uM incubated for 48 hrs by phase contrast microscopy; format: functional, cell-based
[44] = system: SMMC-7721; experiment: Induction of cell morphological changes in human SMMC7721 cells assessed as autophagosome formation at 5 uM incubated for 48 hrs by transmission electron microscopy; format: functional, cell-based; summary of the method: as §2
[45] = system: SMMC-7721; experiment: Induction of cytoplasmic vacuolation in human SMMC7721 cells assessed as vacuolar cell formation and appearance of apoptotic cells at 3 to 10 uM incubated for 48 hrs by phase contrast microscopy; format: functional, cell-based
[46] = system: SMMC-7721; experiment: Induction of cytoplasmic vacuolation in human SMMC7721 cells at 10 uM incubated for 48 hrs by phase contrast microscopy; format: functional, cell-based

SMILES: O=C1c2cccc(OCc3ccccc3)c2C(=O)c2c(OCc3ccccc3)cc(C(=O)N3CCN(CCO)CC3)cc21
- Activity [1]: Active
- inhibition [2]: Active
- inhibition [3]: Active
- inhibition [4]: Active
- inhibition [5]: Active
- Activity [6]: Active
- Activity [7]: Active
- Activity [8]: Active

- IC50 [32]: 1.5 µM
SMILES: O=C(NCCO)c1cc(OCc2ccccc2)c2c(c1)C(=O)c1cccc(OCc3ccccc3)c1C2=O
- Activity [1]: Active
- Activity [9]: inactive
- inhibition [10]: Dose-dependent effect
- Activity [11]: inactive
- Activity [12]: Active
- Activity [13]: Active
- inhibition [14]: Active
- Activity [15]: Active
- Activity [16]: Active
- Activity [17]: 22.42%
- Activity [18]: inactive
- Activity [19]: Active
- Activity [20]: Active
- Activity [21]: Active
- Activity [22]: Active
- Activity [23]: Active
- Activity [24]: Tde
- Activity [25]: Active
- Activity [6]: Active
- Activity [26]: Active
- inhibition [27]: Active
- Activity [28]: Active
- inhibition [29]: Active
- Activity [30]: inactive
- Activity [31]: Active
- Activity [33]: inactive
- inhibition [34]: Active
- Activity [35]: Active
- Activity [36]: Active
- Activity [7]: Active
- Activity [37]: Active
- Activity [38]: Active
- Activity [39]: Active
- Activity [40]: Active
- Activity [8]: Active
- inhibition [41]: inactive
- Activity [42]: inactive
- Activity [43]: Active
- Activity [44]: inactive

SMILES: O=C(OCCN1CCCCC1)c1cc(OCc2ccccc2)c2c(c1)C(=O)c1cccc(OCc3ccccc3)c1C2=O
- Activity [1]: Active
- Activity [9]: Active
- inhibition [2]: Active
- inhibition [3]: Active
- inhibition [4]: Active
- inhibition [5]: Active
- Activity [6]: Active
- Activity [45]: Active
- Activity [7]: Active
- Activity [8]: Active

SMILES: O=C(O)c1cc(O)c2c(c1)C(=O)c1cccc(O)c1C2=O
- Activity [36]: inactive
- Activity [39]: inactive
- inhibition [41]: inactive

SMILES: O=C(O)c1cc(OCc2ccccc2)c2c(c1)C(=O)c1cccc(OCc3ccccc3)c1C2=O
- Activity [46]: Active
- Activity [36]: inactive
- Activity [39]: Active
- inhibition [41]: inactive

Source: ChEMBL document CHEMBL4304750, “Novel Anthraquinone Compounds Induce Cancer Cell Death through Paraptosis” (ACS Med Chem Lett, 2019)
